We go through 45 compounds from ChEMBL document CHEMBL2401705, “Discovery of triazines as potent, selective and orally active PDE4 inhibitors” (Bioorg Med Chem Lett, 2013).

Data set [1] concerns the target 3',5'-cyclic-AMP phosphodiesterase 4A (Homo sapiens, UniProt P27815). Put plainly: Inhibition of human full length PDE4A4 expressed in baculovirus infected sf21 cells.
A short description of data set [2]: Aqueous solubility of the compound at pH 7.4. The note with it: buffer.
A short description of data set [3]: Intrinsic clearance in rat liver microsomes. It is filed as ADME, Microsome. The note with it: read-out: CLH.
The target in data set [4] is High affinity 3',5'-cyclic-AMP phosphodiesterase 7A (Homo sapiens, UniProt Q13946). In words: Inhibition of human full length PDE7A1 expressed in baculovirus infected sf21 cells.
The target in another data set is serum albumin (Homo sapiens, UniProt P02768). Put plainly: Binding affinity to human serum albumin. It is filed as ADME. The note with it: read-out: PB (converted).
The test system of data set [5] is Mustela putorius furo. Put plainly: Toxicity in iv dosed ferret assessed as first emetic dose by measuring occurrence of vomiting episode after 6 hrs. It is filed as organism-based. The note with it: in vivo.
Data set [6] is described as follows: Inhibition of cytochrome P450 (unknown origin). The note with it: human. It is filed as ADME.
The species entered for the next data set is Homo sapiens. Put plainly: Selectivity ratio of IC50 for human full length PDE7A1 to IC50 for human full length PDE4A4.
Data set [7] deals with Voltage-gated inwardly rectifying potassium channel KCNH2 (Homo sapiens, UniProt Q12809). Put plainly: Inhibition of human ERG. Summed up: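 hERG was tested in a binding-format assay as percent inhibition at a single test concentration of 10 µM.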
Data set [8] concerns Mustela putorius furo. Put plainly: Toxicity in po dosed ferret assessed as first emetic dose by measuring occurrence of vomiting episode after 6 hrs. It is filed as organism-based. The note with it: in vivo. Put shortly:
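Ferrets were given oral doses and watched for 6 h after administration for a vomiting episode; the first emetic dose was reported in mg/kg.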

The test system of data set [9] is Mustela putorius furo. Put plainly: Inhibition of LPS-induced neutrophilia in ferret COPD model BAL-fluid at 10 mg/kg, po. It is filed as functional.
In data set [10] the test system is Mustela putorius furo. Put plainly: Inhibition of LPS-induced neutrophilia in ferret COPD model BAL-fluid at 0.01 mg/kg, po. In kind it is functional. Summed up: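 Ferrets challenged by LPS inhalation, with compound given orally. Read-out is the change in neutrophil count in bronchoalveolar lavage fluid, expressed as percentage inhibition.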

In brackets after ≈: the same amount, converted by molar mass.

Chain of serum albumin (P02768 whole entry): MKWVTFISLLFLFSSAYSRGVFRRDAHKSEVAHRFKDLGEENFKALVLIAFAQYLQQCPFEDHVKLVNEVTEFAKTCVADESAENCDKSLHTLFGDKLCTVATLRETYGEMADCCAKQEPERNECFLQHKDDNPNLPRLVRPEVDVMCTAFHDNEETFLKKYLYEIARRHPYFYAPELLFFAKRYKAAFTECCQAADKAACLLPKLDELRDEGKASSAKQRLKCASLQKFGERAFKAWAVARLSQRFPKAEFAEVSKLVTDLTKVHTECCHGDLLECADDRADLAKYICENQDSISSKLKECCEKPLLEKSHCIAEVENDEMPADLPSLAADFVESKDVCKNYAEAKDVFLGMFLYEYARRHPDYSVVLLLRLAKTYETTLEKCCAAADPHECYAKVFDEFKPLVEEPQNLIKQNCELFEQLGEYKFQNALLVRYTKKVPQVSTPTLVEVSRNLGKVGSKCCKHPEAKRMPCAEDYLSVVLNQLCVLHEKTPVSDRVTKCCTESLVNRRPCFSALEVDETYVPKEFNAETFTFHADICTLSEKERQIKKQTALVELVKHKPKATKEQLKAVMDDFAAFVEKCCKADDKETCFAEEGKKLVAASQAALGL
Chain of High affinity 3',5'-cyclic-AMP phosphodiesterase 7A (Q13946 whole entry): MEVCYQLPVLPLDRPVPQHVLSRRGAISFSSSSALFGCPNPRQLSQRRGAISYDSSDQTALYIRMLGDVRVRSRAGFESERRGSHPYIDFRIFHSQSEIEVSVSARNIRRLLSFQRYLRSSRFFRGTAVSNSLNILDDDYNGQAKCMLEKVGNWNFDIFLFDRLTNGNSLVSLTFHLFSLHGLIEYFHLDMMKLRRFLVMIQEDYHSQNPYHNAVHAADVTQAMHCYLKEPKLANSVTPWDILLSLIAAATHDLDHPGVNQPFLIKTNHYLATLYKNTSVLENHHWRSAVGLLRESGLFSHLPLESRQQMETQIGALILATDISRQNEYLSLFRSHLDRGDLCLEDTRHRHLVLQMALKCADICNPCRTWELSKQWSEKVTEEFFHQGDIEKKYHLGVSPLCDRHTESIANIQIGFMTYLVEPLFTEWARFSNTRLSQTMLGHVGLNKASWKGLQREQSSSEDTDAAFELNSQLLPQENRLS
Chain of 3',5'-cyclic-AMP phosphodiesterase 4A (P27815 whole entry): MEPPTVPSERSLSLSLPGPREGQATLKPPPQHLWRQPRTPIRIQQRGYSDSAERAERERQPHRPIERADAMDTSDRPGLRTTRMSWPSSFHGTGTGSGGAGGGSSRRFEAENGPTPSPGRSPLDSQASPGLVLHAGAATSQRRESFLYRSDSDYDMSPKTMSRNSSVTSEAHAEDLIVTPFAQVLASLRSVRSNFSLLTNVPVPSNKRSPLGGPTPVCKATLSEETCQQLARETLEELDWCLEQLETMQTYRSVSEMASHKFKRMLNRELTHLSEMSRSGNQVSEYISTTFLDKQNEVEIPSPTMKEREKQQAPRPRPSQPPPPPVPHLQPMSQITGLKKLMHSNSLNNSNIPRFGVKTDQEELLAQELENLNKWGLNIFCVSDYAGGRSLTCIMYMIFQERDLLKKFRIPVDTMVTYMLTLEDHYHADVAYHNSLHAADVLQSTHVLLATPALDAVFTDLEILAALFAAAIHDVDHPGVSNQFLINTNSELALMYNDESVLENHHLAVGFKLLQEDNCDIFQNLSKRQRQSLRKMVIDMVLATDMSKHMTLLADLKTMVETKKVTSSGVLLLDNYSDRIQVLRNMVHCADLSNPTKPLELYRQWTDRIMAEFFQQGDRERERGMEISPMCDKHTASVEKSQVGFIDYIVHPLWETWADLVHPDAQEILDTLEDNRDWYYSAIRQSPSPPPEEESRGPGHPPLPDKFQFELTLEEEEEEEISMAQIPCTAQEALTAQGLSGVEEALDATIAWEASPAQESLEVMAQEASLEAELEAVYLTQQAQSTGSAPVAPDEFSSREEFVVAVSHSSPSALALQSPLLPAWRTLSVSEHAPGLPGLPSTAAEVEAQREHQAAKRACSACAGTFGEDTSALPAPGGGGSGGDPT
Chain of Voltage-gated inwardly rectifying potassium channel KCNH2 (Q12809 whole entry): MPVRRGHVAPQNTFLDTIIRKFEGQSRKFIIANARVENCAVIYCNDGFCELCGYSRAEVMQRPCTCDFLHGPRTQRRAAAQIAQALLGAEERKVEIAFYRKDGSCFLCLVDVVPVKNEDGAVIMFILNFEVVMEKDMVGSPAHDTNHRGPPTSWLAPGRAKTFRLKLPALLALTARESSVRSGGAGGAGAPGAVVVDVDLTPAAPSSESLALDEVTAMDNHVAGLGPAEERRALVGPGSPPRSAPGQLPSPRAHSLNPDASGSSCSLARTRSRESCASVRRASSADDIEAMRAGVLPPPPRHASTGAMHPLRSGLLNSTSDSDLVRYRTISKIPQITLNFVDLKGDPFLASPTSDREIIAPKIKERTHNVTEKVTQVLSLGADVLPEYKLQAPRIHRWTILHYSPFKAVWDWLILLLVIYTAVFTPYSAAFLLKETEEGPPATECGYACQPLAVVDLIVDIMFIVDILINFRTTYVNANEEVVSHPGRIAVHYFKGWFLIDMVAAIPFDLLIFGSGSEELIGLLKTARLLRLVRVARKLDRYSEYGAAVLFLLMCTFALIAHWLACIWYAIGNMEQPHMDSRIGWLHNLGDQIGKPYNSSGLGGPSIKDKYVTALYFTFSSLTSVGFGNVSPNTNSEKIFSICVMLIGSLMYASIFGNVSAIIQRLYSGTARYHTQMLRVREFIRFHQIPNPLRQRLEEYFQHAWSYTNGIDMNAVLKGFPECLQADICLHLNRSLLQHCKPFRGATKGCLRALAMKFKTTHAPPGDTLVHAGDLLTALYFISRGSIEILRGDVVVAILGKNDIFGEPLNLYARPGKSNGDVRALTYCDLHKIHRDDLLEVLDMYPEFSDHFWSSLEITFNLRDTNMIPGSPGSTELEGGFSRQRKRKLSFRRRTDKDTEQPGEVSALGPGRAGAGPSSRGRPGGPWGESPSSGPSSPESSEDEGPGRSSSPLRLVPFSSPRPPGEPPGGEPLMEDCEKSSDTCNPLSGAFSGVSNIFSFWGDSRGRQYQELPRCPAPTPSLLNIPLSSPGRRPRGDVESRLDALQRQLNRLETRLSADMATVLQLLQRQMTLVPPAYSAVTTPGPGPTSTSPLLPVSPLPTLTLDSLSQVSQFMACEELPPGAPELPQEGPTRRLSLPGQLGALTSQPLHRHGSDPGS

Compound `CNc1nc(Cl)nc(NC2(C#N)CCCCCC2)n1` showed an IC50 in data set [1] of 44 nM.

Take `CNc1nc(NC(C#N)(C2CC2)C2CC2)nc(-n2cncn2)n1`: the solubility in [2] is 22 µg/mL (≈ 70.7 µM). In addition, the CLint scaled in [3] amounted to 3.7 mL/min/kg. The compound also registered an IC50 in data set [1] of 0.89 nM.

Regarding `CCCC(C#N)(CCC)Nc1nc(Cl)nc(NC)n1`, inhibition in [1] was half-maximal at 60 nM (IC50).

For the compound `CNc1nc(NC2(C#N)CCCCC2)nc(-n2cnc3ccccc32)n1`, the IC50 is more than 1000 nM in data set [4] and 12 nM in [1].

Regarding `CNc1nc(Nc2ccccc2)nc(NC2(C#N)CCCCC2)n1`, the results for the IC50 in [4] and in data set [1] were more than 5000 nM and 56 nM, respectively.

Consider `CNc1nc(NC2(C#N)CCCCC2)nc(C2CC2)n1`, for which, in data set [3], the CLint scaled was 276 mL/min/kg. The IC50 in [4] is 539 nM; in data set [1], 19 nM.

Consider `CNc1nc(NC2CCCC2)nc(NC2(C#N)CCCCC2)n1`, for which the values for the IC50 in data set [4] and in data set [1] were more than 5000 nM and 59 nM, respectively.

The compound `CN(c1nc(N)nc(Cl)n1)C1(C#N)CCCCC1` showed a 50% inhibitory concentration (IC50) in [1] of 563 nM.

For `COc1ccc(C2CNC(=O)C2)cc1OC1CCCC1` (racemic) [ROLIPRAM], the fraction unbound on serum albumin was 0.42. For the same compound, in the data set with Mustela putorius furo [5], the Activity is 0.3 mg/kg. This compound came in with a solubility in data set [2] of 171 µg/mL (≈ 621 µM).

In turn, `CNc1nc(Cl)nc(NC(C)(C)C#N)n1` registered a concentration for half-maximal inhibition (IC50) in data set [1] of 160 nM.

For `CNc1nc(NC2(C#N)CCCCC2C)nc(-n2cncn2)n1` (mixture of isomers), the solubility in data set [2] is 25 µg/mL. In data set [3], the CLint scaled is 86 mL/min/kg. The compound also registered an IC50 in data set [1] of 0.15 nM.

In the case of `CNc1nc(N)nc(NC2(C#N)CCCCC2)n1`, the IC50 in data set [1] was more than 1000 nM.

Take `CNc1nc(NC2(C#N)CCCCC2)nc(-n2cnc(C)n2)n1`: the CLint scaled in data set [3] was more than 276 mL/min/kg. The half-inhibitory concentration (IC50) was more than 5000 nM in data set [4] and 1 nM in data set [1].

In turn, `CNc1nc(NC2(C#N)CCCCC2)nc(-n2cncn2)n1` gave a solubility in data set [2] of 11 µg/mL (≈ 36.7 µM). Also, the “inhibition (INH)” value in [6] and in data set [7] was “Not Active” throughout. For the same compound, the Ratio IC50 in the data set listed under Homo sapiens is more than 1000. Further, in [3], the CLint scaled stood at 52 mL/min/kg. The half-maximal inhibitory concentration (IC50) was more than 5000 nM in data set [4] and 1.7 nM in data set [1].

Take `CNc1nc(NC2(C#N)CCCCC2)nc(N(C)C)n1`: the CLint scaled in [3] amounted to 276 mL/min/kg. Moreover, the concentration for half-maximal inhibition (IC50) in [4] was more than 5000 nM; in [1], 18 nM.

`CNc1nc(NC2(C#N)CCCCCC2)nc(-n2cncn2)n1`: the solubility in [2] came to 9 µg/mL (≈ 28.7 µM). The CLint scaled in data set [3] amounted to 276 mL/min/kg. This compound also showed an IC50 in [1] of 0.42 nM.

As for `CNc1nc(NC2(C#N)CCCCC2)nc(SC)n1`, the CLint scaled in data set [3] came to 579 mL/min/kg. In addition, the results for the IC50 in [4] and in [1] were 46 nM and 4.4 nM, respectively.

Turning to `CNc1nc(NC2(C#N)CCC(C)CC2)nc(-n2cncn2)n1` (mixture of isomers), in [3], the CLint scaled was 37 mL/min/kg. In data set [1], this compound had an IC50 of 1.6 nM.

With `COc1ccc([C@]2(C#N)CC[C@@H](C(=O)O)CC2)cc1OC1CCCC1` [CILOMILAST], the Activity with Mustela putorius furo [8] worked out at 1 mg/kg. Moreover, at serum albumin, the fraction unbound is 0.09. The inhibition in vivo at 10 mg/kg in the data set with Mustela putorius furo [9] was determined as 35%. Also, the solubility in [2] stood at 17 µg/mL (≈ 49.5 µM).

`CCC(C)(C#N)Nc1nc(NC)nc(-n2cncn2)n1` (racemic): the solubility in data set [2] worked out at 50 µg/mL (≈ 183 µM). For the same compound, the CLint scaled in data set [3] was 32 mL/min/kg. This compound also returned an IC50 in data set [1] of 2.4 nM.

For `CNc1nc(NC2(C#N)CCCCC2)nc(OC)n1`, the CLint scaled in data set [3] stood at 196 mL/min/kg. Besides, the half-inhibitory concentration (IC50) amounted to 521 nM in data set [4] and 19 nM in data set [1].

Regarding `CNc1nc(NC)nc(NC2(C#N)CCCCC2)n1`, in data set [3], the CLint scaled is 210 mL/min/kg. Moreover, the 50% inhibitory concentration (IC50) was more than 1000 nM in [4] and 153 nM in data set [1].

In the case of `CNc1nc(Cl)nc(NC2CCCCC2)n1`, the concentration for half-maximal inhibition (IC50) in data set [1] stood at 104 nM. This lies in the sub-micromolar range.

As for `C#CC1(Nc2nc(Cl)nc(NC)n2)CCCCC1`, inhibition in data set [1] was half-maximal at 149 nM (IC50).

As to `CNc1nc(NC2(C#N)CCCCC2)nc(-n2cccn2)n1`, the CLint scaled in data set [3] worked out at 103 mL/min/kg. Moreover, the IC50 in data set [4] is more than 5000 nM; in [1], 3.6 nM.

For `C#CC(CC)(CC)Nc1nc(NC)nc(-n2cncn2)n1`, the CLint scaled in data set [3] worked out at 22 mL/min/kg. The same compound displayed an IC50 in data set [1] of 2.7 nM.

`CNc1nc(C#N)nc(NC2(C#N)CCCCC2)n1`: the CLint scaled in data set [3] was 122 mL/min/kg. Moreover, the IC50 in data set [4] is more than 1000 nM; in data set [1], 38 nM.

`CNc1nc(Cl)nc(NC2(C#N)CCCC2)n1`: in data set [1], the half-inhibitory concentration (IC50) amounted to 54 nM.

In the case of `CNc1nc(NC2(C#N)CCCC(C)C2)nc(-n2cncn2)n1` (mixture of isomers), the CLint scaled in data set [3] was 96 mL/min/kg. In addition, in data set [1], 0.2 nM corresponded to half-maximal inhibition (IC50).

In the case of `N#CC1(Nc2nc(Cl)nc(NC3CC3)n2)CCCCC1`, the concentration for half-maximal inhibition (IC50) in data set [1] is 126 nM.

For the compound `CNc1nc(NC2(C#N)CCCCC2)nc(N2CCCC2)n1`, the CLint scaled in data set [3] was more than 276 mL/min/kg. In addition, the concentration for half-maximal inhibition (IC50) in data set [4] is more than 5000 nM; in [1], 38 nM.

In data set [1], `N#CC1(Nc2nc(N)nc(Cl)n2)CCCCC1` had an IC50 of 1040 nM.

In turn, `CCCC(C#N)(CC)Nc1nc(NC)nc(-n2cncn2)n1` (racemic) yielded a solubility in data set [2] of 76 µg/mL (≈ 252 µM). The CLint scaled in data set [3] was determined as 29 mL/min/kg. This compound displayed a half-inhibitory concentration (IC50) in [1] of 1.1 nM.

Compound `CONc1nc(Cl)nc(NC2(C#N)CCCCC2)n1` came in with a concentration for half-maximal inhibition (IC50) in [1] of 165 nM.

The compound `CCC(C)(CC)Nc1nc(Cl)nc(NC)n1` yielded an IC50 in data set [1] of 156 nM. The IC50 values of the last two compounds are within 1.5-fold of each other.

`CCC(C#N)(CC)Nc1nc(Cl)nc(NC)n1`: in data set [1], 87 nM corresponded to half-maximal inhibition (IC50).

On to `CNc1nc(NC2(C#N)CCCCC2)nc(-n2cnc(C#N)n2)n1`, for which the CLint scaled in data set [3] stood at 210 mL/min/kg. Also, the IC50 is more than 5000 nM in data set [4] and 4.9 nM in data set [1].

Consider `CN(C)c1nc(Cl)nc(NC2(C#N)CCCCC2)n1`, for which, in data set [1], half-maximal inhibition (IC50) required 668 nM.

`CNc1nc(NC2(C#N)CCCC2)nc(-n2cncn2)n1` returned a solubility in data set [2] of 165 µg/mL (≈ 578 µM). For the same compound, the CLint scaled in data set [3] is 43 mL/min/kg. In data set [1], the IC50 was 1.4 nM.

With `O=C(Nc1c(Cl)cncc1Cl)c1ccc(OC(F)F)c(OCC2CC2)c1` [ROFLUMILAST], the Activity in the data set on Mustela putorius furo [8] came out at 1 mg/kg. The fraction unbound on serum albumin was 0.03. The compound further registered an inhibition in vivo at 0.01 mg/kg in the data set with Mustela putorius furo [10] of 65%. Further, the solubility in data set [2] amounted to 1.3 µg/mL (≈ 3.22 µM).

`CNc1nc(Cl)nc(NC2(C#N)CCCCC2)n1`: in data set [3], the CLint scaled turned out to be 867 mL/min/kg. Also, the half-inhibitory concentration (IC50) came out at 1070 nM in data set [4] and 40 nM in data set [1].

Consider `CNc1nc(Cl)nc(NC(C)(C)C)n1`, for which, in [1], the 50% inhibitory concentration (IC50) came out at 245 nM.

Compound `CCNc1nc(Cl)nc(NC2(C#N)CCCCC2)n1` came in with an IC50 in data set [1] of 232 nM.

With `CCCC(C#N)(CCC)Nc1nc(NC)nc(-n2cncn2)n1`, the CLint scaled in data set [3] was determined as 32 mL/min/kg. The compound also displayed an IC50 in [1] of 6.5 nM.

With `CNc1nc(NC2(C#N)CCCCC2)nc(-n2ccnc2)n1`, the “inhibition (INH)” value in data set [6] and in data set [7] was “Not Active” each time. Also, the CLint scaled in [3] amounted to 52 mL/min/kg. The IC50 amounted to 1050 nM in data set [4] and 6.6 nM in [1].
